For data set [1], the target named is T1, Solute carrier family 15 member 1 (Homo sapiens, UniProt P46059).
T1 sequence (P46059 whole entry): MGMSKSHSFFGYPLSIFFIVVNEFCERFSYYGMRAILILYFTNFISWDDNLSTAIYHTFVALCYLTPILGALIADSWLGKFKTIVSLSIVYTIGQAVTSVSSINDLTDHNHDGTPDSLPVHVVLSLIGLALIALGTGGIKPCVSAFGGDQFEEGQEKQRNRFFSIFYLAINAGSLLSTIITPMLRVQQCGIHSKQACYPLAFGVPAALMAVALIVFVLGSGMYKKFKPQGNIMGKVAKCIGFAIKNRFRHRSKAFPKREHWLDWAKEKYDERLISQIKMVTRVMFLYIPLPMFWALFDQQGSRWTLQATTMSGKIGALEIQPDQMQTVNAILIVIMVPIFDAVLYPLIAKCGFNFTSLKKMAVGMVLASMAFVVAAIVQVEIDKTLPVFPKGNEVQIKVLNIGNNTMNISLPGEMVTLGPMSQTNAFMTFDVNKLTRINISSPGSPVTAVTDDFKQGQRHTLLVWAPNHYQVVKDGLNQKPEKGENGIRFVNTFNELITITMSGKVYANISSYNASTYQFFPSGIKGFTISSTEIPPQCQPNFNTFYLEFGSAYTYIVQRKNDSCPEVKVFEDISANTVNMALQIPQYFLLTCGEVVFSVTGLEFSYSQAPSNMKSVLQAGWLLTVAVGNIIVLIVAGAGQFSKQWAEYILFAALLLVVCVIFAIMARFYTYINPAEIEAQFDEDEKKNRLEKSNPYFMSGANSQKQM
In words: Inhibition of human PEPT1-mediated [3H]Gly-Sar uptake in human HeLa cells. Format: cell-based. The method in brief:
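HeLa cells grown 5 days, infected with hPEPT1 adenovirus 3 days before assay, washed in pH 6.0 MES uptake buffer. Incubated 30 min at 37 °C with 10 μM Gly-Sar (0.1 μM [3H]) plus test compound at 0.05–5 mM. Cells washed ice-cold, lysed in 0.1% SDS, scintillation counted. IC50 by nonlinear fit; n=4.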

Data set [2] is described as follows: Chemical stability assessed as half life of hydrolysis in pH 7.4 buffer. Format: physicochemical. The note with it: for t1/2: buffer. The method in brief: (§1)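 Hydrolysis at 37 °C in pH 6.0 uptake buffer (140 mM NaCl, 5.4 mM KCl, 1.8 mM CaCl2, 0.8 mM MgSO4, 5 mM glucose, 25 mM MES) or 10 mM phosphate pH 7.4. Compound added from 200 mM DMSO stock. […] Triplicate, mean ± SEM.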

Data set [3] is described as follows: Stability in human HeLa cells after 60 mins. Format: ADME, cell-based. The note with it: read-out: Stability. The procedure, abridged: (§2)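 HeLa cells, with or without hPEPT1 adenovirus infection 3 days before assay, after 5 days' growth. Preincubated 15 min in pH 6.0 MES uptake buffer, then given 1 mM compound for 60 min at 37 °C. Cells washed in ice-cold DPBS, sonicated, TFA-precipitated (final 7%), supernatant read by HPLC and normalized to protein (nmol/mg). Donor solution stability by HPLC. Triplicate, mean ± SEM.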

The nature of data set [4]: Chemical stability in pH 6 buffer after 2 hrs. Format: physicochemical. Particulars: pH 6, 2 h. The procedure, abridged: as §1
The test system of data set [5] is HeLa. The data set can be described thus: Stability in human HeLa cell homogenate assessed as half life of hydrolysis. Format: ADME, cell-based. The method in brief: (§3)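 Homogenates from HeLa or Caco-2 cells: NaCl-washed, collected in 10 mM phosphate pH 7.4, sonicated on ice, spun 10,000 rpm 10 min at 4 °C; supernatant adjusted to 500 μg/mL protein. Compound added from 200 mM DMSO stock at 37 °C.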

Data set [6] deals with HeLa. In words: Drug uptake in human HeLa cells expressing hPEPT1 after 60 mins. Format: ADME, cell-based. The note with it: 1 h. The method in brief:
as §2

The test system of data set [7] is HeLa. The data set can be described thus: Drug uptake in human HeLa cells after 60 mins. The note with it: 1 h. Format: ADME, cell-based. The method in brief:
as §2

Data set [8] has as its system Caco-2. In words: Stability in human Caco-2 cell homogenate assessed as half life of hydrolysis. Format: ADME, Colon. The procedure, abridged:
as §3

Data set [9] is described as follows: Stability in human HeLa cells expressing hPEPT1 after 60 mins. Particulars: read-out: Stability. Format: ADME, cell-based. The procedure, abridged: as §2
In the next data set the test system is hPEPT1. In words: Drug uptake in human HeLa cells expressing hPEPT1 after 60 mins relative ro control. Format: ADME, cell-based. The method in brief:
as §2

Data set [10] can be described thus: Stability in apical side in human Caco-2 cells at 120 mins by permeability study. The note with it: read-out: Stability. Format: ADME, cell-based.
Data set [11] has as its target T2, Serine hydrolase BPHL (Homo sapiens) (UniProt Q86WA6).
T2 sequence (whole entry): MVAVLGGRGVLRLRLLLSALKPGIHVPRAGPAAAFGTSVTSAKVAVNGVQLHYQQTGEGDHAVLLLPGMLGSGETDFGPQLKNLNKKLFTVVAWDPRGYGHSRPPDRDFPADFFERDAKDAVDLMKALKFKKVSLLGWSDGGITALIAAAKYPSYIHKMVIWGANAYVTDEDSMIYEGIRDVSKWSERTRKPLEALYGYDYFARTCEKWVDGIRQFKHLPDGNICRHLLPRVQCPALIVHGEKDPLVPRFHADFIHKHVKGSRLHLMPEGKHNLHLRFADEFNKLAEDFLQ
The data set can be described thus: Ratio of Kcat to Km of human recombinant VACVase assessed as hydrolysis. The method in brief: (§4)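 Recombinant human VACVase expressed in and purified from E. coli, stored at −80 °C, protein measured by Bio-Rad DC assay against BSA. Run in 50 mM HEPES pH 7.4 at 37 °C with 5 min buffer preincubation, enzyme added, then substrate to start. Michaelis-Menten fit; kcat = Vmax/[enzyme]0 using 28.83 kDa mass, active protein normalized to valacyclovir specific activity. Triplicate.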

Data set [12] in a line: Chemical stability in pH 7.4 buffer after 2 hrs. The note with it: pH 7.4, 2 h. Format: physicochemical. The method in brief: as §1
In data set [13] the test system is Caco-2. In words: Stability in human Caco-2 cell homogenate after 2 hrs. Format: ADME, cell-based. Particulars: caco-2, 2 h. The procedure, abridged: as §3
The subject of data set [14] is HeLa. In words: Stability in human HeLa cell homogenate after 2 hrs. Format: ADME, cell-based. The method in brief:
as §3

Substrate in data set [15]: CC(C)[C@H](N)C(=O)OCCOCn1cnc2c(=O)nc(N)[nH]c21
The data set can be described thus: (§5) Activity of human recombinant VACVase assessed as hydrolysis measured per ug of protein. The procedure, abridged: as §4

Substrate in data set [16]: N=C(N)Nc1cccc(COC(=O)[C@@H](N)Cc2ccccc2)c1
The data set is described as §5. The method in brief: as §4

Substrate in data set [17]: CC[C@H](C)[C@H](N)C(=O)OCc1cccc(NC(=N)N)c1
Described as §5. The procedure, abridged:
as §4

Substrate in data set [18]: CC(C)[C@H](N)C(=O)OCc1cccc(NC(=N)N)c1
Described as §5. The procedure, abridged: as §4

Substrate in data set [19]: CC(C)[C@H](N)C(=O)OCCOCn1cnc2c(=O)nc(N)[nH]c21
The data set can be described thus: (§6) Activity of human recombinant VACVase assessed as hydrolysis. The procedure, abridged: as §4

Substrate in data set [20]: N=C(N)Nc1cccc(COC(=O)[C@@H](N)Cc2ccccc2)c1
Described as §6. The method in brief: as §4

Substrate in data set [21]: CC[C@H](C)[C@H](N)C(=O)OCc1cccc(NC(=N)N)c1
The data set is described as §6. The method in brief:
as §4

Substrate in data set [22]: CC(C)[C@H](N)C(=O)OCc1cccc(NC(=N)N)c1
Described as §6. The method in brief:
as §4

Where only a bound is given, the exact number is not on record here.

`NC(N)=Nc1cccc(COC(=O)[C@@H](N)Cc2ccccc2)c1`: the 50% inhibitory concentration (IC50) in [1] was determined as 2.33 mM. In addition, the results for the t1/2 (in [2]; with HeLa [5]; in the data set on Caco-2 [8]) were 261.8 min, less than 5 min and less than 1 min, respectively. Further, the remaining at 1 h in data set [3] worked out at 87.2%; in [9] it was 83.8%. For the same molecule, the Stability entry in data set [4] is reported as “Stable”. For the same molecule, the results for the Drug uptake in the data set with HeLa [6] and with HeLa [7] were 14.8 nmol/mg and 1.7 nmol/mg, respectively. Also, the uptake ratio at 1 h with hPEPT1 came out at 8.8. The remaining at 2 h in data set [10] amounted to 3.9%.
As to `N=C(N)Nc1cccc(COC(=O)[C@@H](N)Cc2ccccc2)c1`, the Ratio in data set [11] was found to be 1660 mM⁻¹ s⁻¹.
On to `CC(C)[C@@H](N)C(=O)OCc1cccc(NC(=N)N)c1`, for which the remaining at 2 h in data set [10] was found to be 98.8%.
Regarding `N=C(N)Nc1cccc(CO)c1` [[3-(hydroxymethyl)phenyl]guanidine], the Stability result (in data set [12]; in the data set with Caco-2 [13]; in the data set on HeLa [14]; in data set [4]) was “Stable” each time. This molecule showed a 50% inhibitory concentration (IC50) in data set [1] of more than 3 mM. The Drug uptake in the data set with HeLa [6] was determined as 5.5 nmol/mg; with HeLa [7] it was 3.8 nmol/mg. Besides, the uptake ratio at 1 h in the data set on hPEPT1 was 1.4.
For the molecule `CC(C)[C@H](N)C(=O)OCc1cccc(NC(=N)N)c1`, inhibition in data set [1] was half-maximal at 0.65 mM (IC50). Also, the t1/2 in data set [2] came to 493.6 min; with HeLa [5], 20.3 min; in the data set with Caco-2 [8], 4.8 min. Further, the remaining at 1 h was found to be 98% in data set [3] and 96.9% in [9]. Further, the Stability entry in data set [4] was “Stable”. Moreover, in data set [11], the Ratio is 3370 mM⁻¹ s⁻¹. Further, the values for the Drug uptake in the data set with HeLa [6] and in the data set with HeLa [7] were 50.2 nmol/mg and less than 2 nmol/mg, respectively. In the data set on hPEPT1, the uptake ratio at 1 h was more than 25. For the same molecule, the remaining at 2 h in data set [10] came out at 86.5%.
For `CC[C@H](C)[C@H](N)C(=O)OCc1cccc(NC(=N)N)c1`, in [11], the Ratio was found to be 1580 mM⁻¹ s⁻¹.
Molecule `CC(C)[C@H](N)C(=O)OCCOCn1cnc2c(=O)[nH]c(N)nc21` [VALACYCLOVIR] showed an IC50 in data set [1] of 1.42 mM. Besides, the half-life in data set [2] (pH 7.4 buffer) amounted to 494 min. The remaining at 1 h was 99.2% in data set [3] and 96.8% in [9]. The Stability result in [4] is given as “Stable”. For the same molecule, the t1/2 in the data set with HeLa [5] was found to be 142.2 min; with Caco-2 [8] it was 31.3 min. Also, the results for the Drug uptake in the data set on HeLa [6] and in the data set with HeLa [7] were 5.5 nmol/mg and less than 0.2 nmol/mg, respectively. Moreover, the remaining at 2 h in [10] stood at 94.7%.
In data set [1], `CC[C@H](C)[C@H](N)C(=O)OCc1cccc(N=C(N)N)c1` yielded a concentration for half-maximal inhibition (IC50) of 0.63 mM. For the same molecule, the figures for the t1/2 (in data set [2]; with HeLa [5]; in the data set on Caco-2 [8]) were 704.8 min, 137.2 min and 59.6 min, respectively. For the same molecule, the results for the remaining at 1 h in [3] and in data set [9] were 99% and 98.7%, respectively. Besides, the Stability entry in data set [4] was “Stable”. In addition, the results for the Drug uptake with HeLa [6] and with HeLa [7] were 27.7 nmol/mg and less than 2 nmol/mg, respectively. The uptake ratio at 1 h with hPEPT1 was more than 13. Moreover, the remaining at 2 h in data set [10] was 96.6%.
For the molecule `CC(C)[C@H](N)C(=O)OCCOCn1cnc2c(=O)nc(N)[nH]c21`, in data set [11], the Ratio was 850 mM⁻¹ s⁻¹.

B1: Serine hydrolase BPHL (Homo sapiens), Q86WA6 (protein)
chain: MVAVLGGRGVLRLRLLLSALKPGIHVPRAGPAAAFGTSVTSAKVAVNGVQLHYQQTGEGDHAVLLLPGMLGSGETDFGPQLKNLNKKLFTVVAWDPRGYGHSRPPDRDFPADFFERDAKDAVDLMKALKFKKVSLLGWSDGGITALIAAAKYPSYIHKMVIWGANAYVTDEDSMIYEGIRDVSKWSERTRKPLEALYGYDYFARTCEKWVDGIRQFKHLPDGNICRHLLPRVQCPALIVHGEKDPLVPRFHADFIHKHVKGSRLHLMPEGKHNLHLRFADEFNKLAEDFLQ
For the molecule B1, the Vmax in [15] turned out to be 120 nmol/min; in [16], 718 nmol/min/µg; in data set [17], 30 nmol/min/µg; in data set [18], 321 nmol/min/µg. Also, the Km in [19] came out at 68 µM; in data set [20] it was 207 µM; in [21] it was 9 µM; in data set [22] it was 46 µM. Further, the kcat in data set [19] was found to be 58 s⁻¹; in [20], 345 s⁻¹; in data set [21] it was 14 s⁻¹; in [22], 154 s⁻¹.

A word on the IC50: it is the concentration needed to halve the response being measured. Higher therefore signals lower potency. As usually defined, the half-life is how long it takes for the measured level to halve. Usually Km stands for the substrate concentration at which the rate is half of its maximum. A word on the kcat: it is the number of substrate molecules converted per active site and unit of time at saturation.

Source of the values: ChEMBL document CHEMBL1157698, “Enhancing the intestinal absorption of molecules containing the polar guanidino functionality: a double-targeted prodrug approach” (J Med Chem, 2010).
